Test results as given in ChEMBL document CHEMBL1909578, “New diarylureas and diarylamides containing 1,3,4-triarylpyrazole scaffold: Synthesis, antiproliferative evaluation against melanoma cell lines, ERK kinase inhibition, and molecular docking studies” (Eur J Med Chem, 2011).

Legend:
[1] = Antiproliferative activity against human A375P cells after 48 hrs by MTT assay; format: functional, cell-based
In short: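 A375P cells grown in DMEM with 10% FBS and 1% penicillin/streptomycin at 37 °C, 5% CO2. Cells detached with 0.05% trypsin-0.02% EDTA, seeded at 5×10^3 cells/well, and left 24 h. Then exposed for 48 h to 12-point 3-fold serial dilutions. Viability read by MTT reduction, absorbance at 590 nm. IC50 derived from the concentration-response curve.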

LOX IMVI = assay: Antiproliferative activity against human LOXIMVI cells after 48 hrs by SRB assay; format: functional, cell-based
In short: (§1)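 NCI melanoma panel grown in RPMI 1640 with 5% FBS and 2 mM glutamine. Seeded at 5000–40,000 cells/well, then 24 h before dosing, with time-zero plates fixed. Five concentrations (10-fold or 1/2-log dilutions from DMSO stock) for 48 h. Cells TCA-fixed, stained with 0.4% SRB, read at 515 nm. IC50 is 50% reduction in net protein increase, from (Ti−Tz)/(C−Tz).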

M14 = assay: Antiproliferative activity against human M14 cells after 48 hrs by SRB assay; format: functional, cell-based; settings: M14, 48 h; in short: as §1
MDA-MB-435 = assay: Antiproliferative activity against human MDA-MB-435 cells after 48 hrs by SRB assay; format: functional, cell-based; settings: MDA-MB-435, 48 h; in short: as §1
SK-MEL-2 = assay: Antiproliferative activity against human SK-MEL-2 cells after 48 hrs by SRB assay; format: functional, cell-based; settings: SK-MEL-2, 48 h; in short: as §1
SK-MEL-28 = assay: Antiproliferative activity against human SK-MEL-28 cells after 48 hrs by SRB assay; format: functional, cell-based; settings: SK-MEL-28, 48 h; in short: as §1
SK-MEL-5 = assay: Antiproliferative activity against human SK-MEL-5 cells after 48 hrs by SRB assay; format: functional, cell-based; settings: SK-MEL-5, 48 h; in short: as §1
UACC-257 = assay: Antiproliferative activity against human UACC257 cells after 48 hrs by SRB assay; format: functional, cell-based; settings: UACC-257, 48 h; in short: as §1
UACC-62 = assay: Antiproliferative activity against human UACC62 cells after 48 hrs by SRB assay; format: functional, cell-based; settings: UACC-62, 48 h; in short: as §1
[2] = target: Mitogen-activated protein kinase; ERK1/ERK2 (Homo sapiens) (UniProt P27361+P28482); assay: Inhibition of ERK1/2 phosphorylation in human A375P cells after 24 hrs by immunoblotting; format: cell-based
In short: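 A375P melanoma cells treated with 1, 3 and 10 μM compound for 24 h. Lysed in RIPA buffer, sonicated, centrifuged, and protein quantified by DC assay. Lysates run on SDS-PAGE and immunoblotted for phospho-ERK1/2, with β-actin as loading reference.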

Mitogen-activated protein kinase; ERK1/ERK2 (Homo sapiens), sequence (P27361 whole entry, looked up): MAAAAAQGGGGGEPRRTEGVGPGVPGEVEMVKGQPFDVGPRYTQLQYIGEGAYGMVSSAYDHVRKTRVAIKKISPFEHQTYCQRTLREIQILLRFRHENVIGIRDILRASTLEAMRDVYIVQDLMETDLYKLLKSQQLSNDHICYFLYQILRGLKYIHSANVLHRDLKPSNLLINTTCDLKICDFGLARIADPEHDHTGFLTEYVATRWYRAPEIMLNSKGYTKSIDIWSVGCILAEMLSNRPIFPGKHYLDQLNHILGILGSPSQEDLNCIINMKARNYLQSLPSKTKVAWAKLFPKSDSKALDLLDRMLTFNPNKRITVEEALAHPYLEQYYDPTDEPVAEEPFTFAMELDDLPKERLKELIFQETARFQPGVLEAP
Mitogen-activated protein kinase; ERK1/ERK2 (Homo sapiens), sequence (P28482 whole entry, looked up): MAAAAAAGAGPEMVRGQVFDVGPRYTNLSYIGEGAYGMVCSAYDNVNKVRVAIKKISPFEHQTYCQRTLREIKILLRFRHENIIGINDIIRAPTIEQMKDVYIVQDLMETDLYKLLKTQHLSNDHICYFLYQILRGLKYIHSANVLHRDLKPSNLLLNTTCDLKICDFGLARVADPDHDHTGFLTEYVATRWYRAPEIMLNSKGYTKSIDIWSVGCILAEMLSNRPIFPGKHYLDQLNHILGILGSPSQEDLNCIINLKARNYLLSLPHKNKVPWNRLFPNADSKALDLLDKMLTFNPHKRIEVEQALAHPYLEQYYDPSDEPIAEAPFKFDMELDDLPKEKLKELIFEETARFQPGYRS

| IC50 (MDA-MB-435) [nM] | IC50 (SK-MEL-2) [nM] | IC50 (SK-MEL-28) [nM] | IC50 (SK-MEL-5) [nM] | inhibition [2] | Structure (SMILES) | IC50 [1] [nM] | IC50 (LOX IMVI) [nM] | IC50 (M14) [nM] | IC50 (UACC-257) [nM] | IC50 (UACC-62) [nM] |
| --- | --- | --- | --- | --- | --- | --- | --- | --- | --- | --- |
| 1320 | 1700 | 1630 | 1530 |  | O=C(Nc1ccc(-n2cc(-c3ccncc3)c(-c3ccc(Cl)c(O)c3)n2)cc1)Nc1ccc(Cl)c(C(F)(F)F)c1 | 14900 | 1440 | 1430 | 1510 | 1700 |
| 1770 | 1800 | 2010 | 1670 |  | O=C(Nc1ccc(-n2cc(-c3ccncc3)c(-c3ccc(Cl)c(O)c3)n2)cc1)Nc1cc(C(F)(F)F)cc(C(F)(F)F)c1 | > 20000 | 1630 | 1760 | 2010 | 2230 |
|  |  |  |  |  | O=C(Nc1ccc(-n2cc(-c3ccncc3)c(-c3ccc(Cl)c(O)c3)n2)cc1)Nc1cccc(Cl)c1Cl | 16800 |  |  |  |  |
|  |  |  |  |  | COc1cc(-c2nn(-c3ccc(NC(=O)c4cc(C(F)(F)F)cc(C(F)(F)F)c4)cc3)cc2-c2ccncc2)ccc1Cl | > 20000 |  |  |  |  |
| 1200 | 1580 | 1080 | 1070 |  | O=C(Nc1ccc(-n2cc(-c3ccncc3)c(-c3ccc(Cl)c(O)c3)n2)cc1)c1ccc(Cl)c(C(F)(F)F)c1 | 6800 | 360 | 840 | 2550 | 2030 |
|  |  |  |  |  | CNC(=O)c1cc(Oc2ccc(NC(=O)Nc3ccc(Cl)c(C(F)(F)F)c3)cc2)ccn1 [SORAFENIB] | 11500 |  |  |  |  |
|  |  |  |  |  | COc1cc(-c2nn(-c3ccc(NC(=O)Nc4cccc(Cl)c4Cl)cc3)cc2-c2ccncc2)ccc1Cl | > 20000 |  |  |  |  |
| 2870 | 3440 | 3940 | 2840 |  | COc1cc(-c2nn(-c3ccc(NC(=O)Nc4ccc(Cl)c(Cl)c4)cc3)cc2-c2ccncc2)ccc1Cl | > 20000 | 1980 | 2560 | 3170 | 3350 |
| 2520 | 3150 | 2800 | 1590 |  | COc1cc(-c2nn(-c3ccc(NC(=O)c4ccc(Cl)c(C(F)(F)F)c4)cc3)cc2-c2ccncc2)ccc1Cl | 9800 | 1560 | 1920 | 5830 | 2180 |
| 7130 | 5740 | 40300 | 1650 |  | COc1cc(-c2nn(-c3ccc(NC(=O)c4ccc(Cl)c(Cl)c4)cc3)cc2-c2ccncc2)ccc1Cl | 13000 | 2760 | 22400 | > 100000 | 6340 |
| 4110 | 6600 | 4880 | 1550 |  | O=C(Nc1ccc(-n2cc(-c3ccncc3)c(-c3ccc(Cl)c(O)c3)n2)cc1)c1cc(C(F)(F)F)cc(C(F)(F)F)c1 | > 20000 | 2540 | 6340 | 8940 | 14400 |
| 2730 | 4050 | 2940 | 1150 | Dose-dependent effect | O=C(Nc1ccc(-n2cc(-c3ccncc3)c(-c3ccc(Cl)c(O)c3)n2)cc1)c1ccc(Cl)c(Cl)c1 | 6700 | 1450 | 2350 | 4740 | 3220 |
| > 100000 | > 100000 | > 100000 | 12000 |  | COc1cc(-c2nn(-c3ccc(NC(=O)c4cc(Cl)cc(Cl)c4)cc3)cc2-c2ccncc2)ccc1Cl | > 20000 | 3090 | 7390 | > 100000 | 4580 |
| 3780 | 6910 | 2750 | 1400 |  | O=C(Nc1ccc(-n2cc(-c3ccncc3)c(-c3ccc(Cl)c(O)c3)n2)cc1)c1cc(Cl)cc(Cl)c1 | 6800 | 1190 | 1510 | 5700 | 2730 |
| 1880 | 1700 | 1930 | 1530 |  | COc1cc(-c2nn(-c3ccc(NC(=O)Nc4cc(C(F)(F)F)cc(C(F)(F)F)c4)cc3)cc2-c2ccncc2)ccc1Cl | 11800 | 1630 | 1990 | 2300 | 1550 |
|  |  |  |  |  | O=C(Nc1ccc(-n2cc(-c3ccncc3)c(-c3ccc(Cl)c(O)c3)n2)cc1)Nc1ccc(Cl)c(Cl)c1 | 13500 |  |  |  |  |
| 1600 | 1630 | 1880 | 1570 |  | COc1cc(-c2nn(-c3ccc(NC(=O)Nc4ccc(Cl)c(C(F)(F)F)c4)cc3)cc2-c2ccncc2)ccc1Cl | 14000 | 1430 | 1740 | 1640 | 1770 |
